{
  "source": "ChEMBL document CHEMBL1143267",
  "about": "“Type II NADH dehydrogenase of the respiratory chain of Plasmodium falciparum and its inhibitors” (Bioorg Med Chem Lett, 2009)",
  "key": {"[1]": {"system": "Plasmodium falciparum", "assay": "Activity of Plasmodium falciparum NDH2 expressed in Escherichia coli by Michaelis-Menten plot", "summary_of_the_method": "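Full-length enzyme with C-terminal 6xHis tag, purified in 0.5% Triton X-100. NAD+ formed was quantified by fluorescence: acetophenone base, then formic acid at 100 °C, excitation 372 nm, emission 444 nm. HEPES pH 8.0. One substrate (electron acceptor or NADH) varied while the other was fixed at 500 µM. Km and kcat from best-fit Michaelis–Menten curves, three independent experiments.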"}, "[2]": {"assay": "Inhibition of Plasmodium falciparum NDH2", "summary_of_the_method": "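Purified recombinant His-tagged enzyme, HEPES pH 8.0. Reaction with 200 µM NADH and 100 µM CoQ0. NAD+ product quantified by fluorescence after acetophenone/formic acid derivatisation at 100 °C (ex 372/em 444 nm). Compounds tested up to 10 µM. IC50 from three independent experiments.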"}, "[3]": {"target": "T1, Dihydroorotate dehydrogenase (Plasmodium falciparum, UniProt Q54A96)", "T1 sequence (Q54A96 whole entry)": "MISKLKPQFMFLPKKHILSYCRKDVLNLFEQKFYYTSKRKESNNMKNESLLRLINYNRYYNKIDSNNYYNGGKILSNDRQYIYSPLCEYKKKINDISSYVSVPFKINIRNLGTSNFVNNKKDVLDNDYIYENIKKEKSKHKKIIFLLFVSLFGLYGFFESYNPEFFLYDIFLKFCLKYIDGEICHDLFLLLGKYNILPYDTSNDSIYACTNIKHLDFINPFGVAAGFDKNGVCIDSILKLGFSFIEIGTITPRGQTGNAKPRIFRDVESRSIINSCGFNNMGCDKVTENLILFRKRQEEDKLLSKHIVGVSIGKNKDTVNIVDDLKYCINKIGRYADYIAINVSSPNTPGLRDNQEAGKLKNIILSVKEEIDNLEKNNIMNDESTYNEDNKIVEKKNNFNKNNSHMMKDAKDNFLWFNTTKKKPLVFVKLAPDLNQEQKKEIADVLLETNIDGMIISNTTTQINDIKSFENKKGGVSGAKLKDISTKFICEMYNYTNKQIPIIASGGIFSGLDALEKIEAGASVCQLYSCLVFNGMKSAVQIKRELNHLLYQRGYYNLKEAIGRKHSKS", "assay": "Inhibition of Plasmodium falciparum DHOD", "summary_of_the_method": "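DCIP-coupled chromogenic assay with 500 µM L-dihydroorotate and 115 µM CoQ0 as electron acceptor. Compounds tested up to 10 µM. IC50 from three independent experiments.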"}, "[4]": {"target": "T2, Dihydroorotate dehydrogenase (fumarate) (Saccharomyces cerevisiae S288c, UniProt P28272)", "T2 sequence (P28272 whole entry)": "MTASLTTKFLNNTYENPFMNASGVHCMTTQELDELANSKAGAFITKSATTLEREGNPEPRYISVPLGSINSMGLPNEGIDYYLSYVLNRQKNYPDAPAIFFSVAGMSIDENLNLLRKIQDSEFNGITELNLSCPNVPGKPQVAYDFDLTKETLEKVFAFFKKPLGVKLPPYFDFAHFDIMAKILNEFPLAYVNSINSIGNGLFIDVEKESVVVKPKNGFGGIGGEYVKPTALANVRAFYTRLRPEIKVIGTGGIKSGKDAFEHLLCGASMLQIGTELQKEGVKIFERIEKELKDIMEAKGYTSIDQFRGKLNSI", "assay": "Inhibition of Saccharomyces cerevisiae DHOD"}, "[5]": {"system": "Plasmodium falciparum", "assay": "Antimalarial activity against Plasmodium falciparum DD2 expressing Saccharomyces cerevisiae DHOD by [3H]hypoxanthine uptake", "format": "functional, organism-based", "summary_of_the_method": "(§1)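 Asexual parasite proliferation measured by [3H]-hypoxanthine incorporation dose–effect curves, in parental DD2 and a transgenic DD2 line expressing yeast cytoplasmic DHOD. IC50 from three independent experiments. Antimycin A, a mixture of A1–A4, expressed in mg/mL.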"}, "[6]": {"system": "Plasmodium falciparum", "assay": "Antimalarial activity against Plasmodium falciparum DD2 by [3H]hypoxanthine uptake", "format": "functional, organism-based", "summary_of_the_method": "as §1"}},
  "data": [
    {"smiles": "O=C1C=CC(=Nc2cc(Cl)c(O)c(Cl)c2)C=C1", "values": [
      {"measurement": "Km", "setting": "[1]", "value": 4.6, "unit": "µM"},
      {"measurement": "kcat", "setting": "[1]", "value": 0.0317, "unit": "s⁻¹"}
    ]},
    {"smiles": "CCCCCC[C@H]1C(=O)O[C@H](C)[C@H](NC(=O)c2cccc(NC=O)c2O)C(=O)O[C@@H](C)[C@@H]1OC(=O)CC(C)C", "note": "[ANTIMYCIN A]", "values": [
      {"measurement": "IC50", "setting": "[2]", "value": "> 10", "unit": "µM"},
      {"measurement": "IC50", "setting": "[3]", "value": "> 10", "unit": "µM"},
      {"measurement": "IC50", "setting": "[4]", "value": "> 10", "unit": "µM"},
      {"measurement": "IC50", "setting": "[5]", "value": "> 10", "unit": "µM"}
    ]},
    {"smiles": "C[C@@H]1CC[C@H]2[C@@H](C)C(=O)O[C@@H]3O[C@@]4(C)CC[C@@H]1[C@]32OO4", "note": "[ARTEMISININ]", "values": [
      {"measurement": "IC50", "setting": "[2]", "value": "> 10", "unit": "µM"},
      {"measurement": "IC50", "setting": "[3]", "value": "> 10", "unit": "µM"},
      {"measurement": "IC50", "setting": "[4]", "value": "> 10", "unit": "µM"},
      {"measurement": "IC50", "setting": "[5]", "value": 0.006, "unit": "µM"}
    ]},
    {"smiles": "CC1=CC(=O)c2ccccc2C1=O", "values": [
      {"measurement": "Km", "setting": "[1]", "value": 239, "unit": "µM"},
      {"measurement": "kcat", "setting": "[1]", "value": 0.0767, "unit": "s⁻¹"}
    ]},
    {"smiles": "O=C1C(O)=C([C@H]2CC[C@H](c3ccc(Cl)cc3)CC2)C(=O)c2ccccc21", "note": "[ATOVAQUONE]", "values": [
      {"measurement": "IC50", "setting": "[2]", "value": "> 10", "unit": "µM"},
      {"measurement": "IC50", "setting": "[3]", "value": "> 10", "unit": "µM"},
      {"measurement": "IC50", "setting": "[4]", "value": "> 10", "unit": "µM"},
      {"measurement": "IC50", "setting": "[6]", "value": 0.002, "unit": "µM"},
      {"measurement": "IC50", "setting": "[5]", "value": "> 10", "unit": "µM"}
    ]},
    {"smiles": "CCCCCCCCCCCCc1cc(=O)c2ccccc2n1O", "values": [
      {"measurement": "IC50", "setting": "[2]", "value": "> 10", "unit": "µM"},
      {"measurement": "IC50", "setting": "[3]", "value": 4, "unit": "µM"},
      {"measurement": "IC50", "setting": "[4]", "value": "> 10", "unit": "µM"},
      {"measurement": "IC50", "setting": "[5]", "value": "> 10", "unit": "µM"}
    ]},
    {"smiles": "O=c1cc(-c2ccccc2)oc2ccccc12", "note": "[FLAVONE]", "values": [
      {"measurement": "IC50", "setting": "[2]", "value": "> 10", "unit": "µM"},
      {"measurement": "IC50", "setting": "[3]", "value": "> 10", "unit": "µM"},
      {"measurement": "IC50", "setting": "[4]", "value": "> 10", "unit": "µM"},
      {"measurement": "IC50", "setting": "[6]", "value": 0.002, "unit": "µM"},
      {"measurement": "IC50", "setting": "[5]", "value": "> 10", "unit": "µM"}
    ]},
    {"smiles": "C=C(C)[C@H]1Cc2c(ccc3c2O[C@@H]2COc4cc(OC)c(OC)cc4[C@@H]2C3=O)O1", "note": "[ROTENONE]", "values": [
      {"measurement": "IC50", "setting": "[2]", "value": "> 10", "unit": "µM"},
      {"measurement": "IC50", "setting": "[3]", "value": "> 10", "unit": "µM"},
      {"measurement": "IC50", "setting": "[4]", "value": "> 10", "unit": "µM"},
      {"measurement": "IC50", "setting": "[6]", "value": "> 10", "unit": "µM"},
      {"measurement": "IC50", "setting": "[5]", "value": "> 10", "unit": "µM"}
    ]},
    {"smiles": "c1ccc2c(c1)[I+]c1ccccc1-2", "note": "[DIPHENYLENEIODONIUM CHLORIDE]", "values": [
      {"measurement": "IC50", "setting": "[3]", "value": "> 10", "unit": "µM"}
    ]},
    {"smiles": "c1ccc([I+]c2ccccc2)cc1", "note": "[DIPHENYLIODONIUM CHLORIDE]", "values": [
      {"measurement": "IC50", "setting": "[2]", "value": "> 10", "unit": "µM"},
      {"measurement": "IC50", "setting": "[3]", "value": "> 10", "unit": "µM"},
      {"measurement": "IC50", "setting": "[4]", "value": "> 10", "unit": "µM"},
      {"measurement": "IC50", "setting": "[6]", "value": 12.4, "unit": "µM"},
      {"measurement": "IC50", "setting": "[5]", "value": 10.6, "unit": "µM"}
    ]}
  ]
}
